# Assay results taken from ChEMBL document CHEMBL3232844, “Synthesis and structure activity relationships of schweinfurthin indoles” (2014).
# Legend:
# Assay type in all cases: functional
# CCRF-CEM = test: Cytotoxicity against human CCRF-CEM cells
# HL-60(TB) = test: Cytotoxicity against human HL-60(TB) cells
# How it was run: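 Tested within the NCI 60-cell-line screen, with GI50 as the read-out. Values are the average of two independent experiments. The lowest concentration tested was 10 nM.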
# MOLT-4 = test: Cytotoxicity against human MOLT4 cells
# How it was run: (§1)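 Tested in a 60-cell-line human tumor panel screen; the read-out is growth inhibition, reported as GI50 for each cell line.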
# SR = test: Cytotoxicity against human SR cells
# How it was run: (§2)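 Cell line run as part of the 60-cell-line screening panel; growth inhibition was reported as a GI50 for each line.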
# A549 = test: Cytotoxicity against human A549 cells; how it was run: as §1
# HOP-62 = test: Cytotoxicity against human HOP62 cells; how it was run: as §1
# COLO 205 = test: Cytotoxicity against human COLO205 cells; how it was run: as §1
# HCC 2998 = test: Cytotoxicity against human HCC2998 cells; how it was run: as §1
# HCT-116 = test: Cytotoxicity against human HCT116 cells; how it was run: as §1
# [1] = Cytotoxicity against human HCT15 cells; how it was run: as §1
# HT-29 = test: Cytotoxicity against human HT-29 cells; how it was run: as §1
# KM12 = test: Cytotoxicity against human KM12 cells; how it was run: as §1
# SF-268 = test: Cytotoxicity against human SF268 cells; how it was run: as §1
# SF-295 = test: Cytotoxicity against human SF295 cells; how it was run: as §1
# SF-539 = test: Cytotoxicity against human SF539 cells; how it was run: as §1
# SNB-19 = test: Cytotoxicity against human SNB19 cells; how it was run: as §1
# SNB-75 = test: Cytotoxicity against human SNB75 cells; how it was run: as §2
# U-251 = test: Cytotoxicity against human U251 cells; how it was run: as §2
# LOX IMVI = test: Cytotoxicity against human LOXIMVI cells; how it was run: as §1
# MDA-MB-435 = test: Cytotoxicity against human MDA-MB-435 cells; how it was run: as §1
# NCI-H322M = test: Cytotoxicity against human NCI-H322M cells; how it was run: as §1
# NCI-H460 = test: Cytotoxicity against human NCI-H460 cells; how it was run: as §1
# SK-MEL-2 = test: Cytotoxicity against human SK-MEL-2 cells; how it was run: as §1
# SK-MEL-5 = test: Cytotoxicity against human SK-MEL-5 cells; how it was run: as §1
# [2] = Cytotoxicity against human UACC257 cells; how it was run: as §2
# [3] = Cytotoxicity against human UACC62 cells; how it was run: as §2
# IGROV-1 = test: Cytotoxicity against human IGROV1 cells; how it was run: as §1
# [4] = Cytotoxicity against human OVCAR4 cells; how it was run: as §1
# [5] = Cytotoxicity against human OVCAR5 cells; how it was run: as §1
# [6] = Cytotoxicity against human NCI-ADR-RES cells; how it was run: as §1
# SK-OV-3 = test: Cytotoxicity against human SKOV3 cells; how it was run: as §1
# 786-0 = test: Cytotoxicity against human 786-0 cells; how it was run: as §1
# A498 = test: Cytotoxicity against human A498 cells; how it was run: as §1
# ACHN = test: Cytotoxicity against human ACHN cells; how it was run: as §1
# CAKI-1 = test: Cytotoxicity against human Caki1 cells; how it was run: as §1
# SN12C = test: Cytotoxicity against human SN12C cells; how it was run: as §1
# TK-10 = test: Cytotoxicity against human TK10 cells; how it was run: as §2
# PC-3 = test: Cytotoxicity against human PC3 cells; how it was run: as §1
# DU-145 = test: Cytotoxicity against human DU145 cells; how it was run: as §1
# MCF7 = test: Cytotoxicity against human MCF7 cells; how it was run: as §1
# MDA-MB-231 = test: Cytotoxicity against human MDA-MB-231 cells; how it was run: as §1
# BT-549 = test: Cytotoxicity against human BT549 cells; how it was run: as §1
# T47D = test: Cytotoxicity against human T47D cells; how it was run: as §2
# [7] = read-out: pLC50 (the source's name) (converted)
structure (smiles),measurement,setting,value
COc1cc(/C=C/c2cc(OC)c3c(C/C=C(\C)CCC=C(C)C)c[nH]c3c2)cc2c1O[C@]1(C)CC[C@@H](O)C(C)(C)[C@H]1C2,GI50,CCRF-CEM,0.295 µM
same,CC50,CCRF-CEM; [7],> 100 µM
same,GI50,HL-60(TB),0.363 µM
same,CC50,HL-60(TB); [7],> 100 µM
same,TGI,HL-60(TB); read-out: pTGI (converted),10.5 µM
same,GI50,MOLT-4,0.251 µM
same,CC50,MOLT-4; [7],> 100 µM
same,TGI,MOLT-4; read-out: pTGI (converted),0.851 µM
same,GI50,SR,0.245 µM
same,CC50,SR; [7],> 100 µM
same,TGI,SR; read-out: pTGI (converted),1.48 µM
same,GI50,A549,1.66 µM
same,CC50,A549; [7],> 100 µM
same,TGI,A549; read-out: pTGI (converted),36.3 µM
same,GI50,HOP-62,1.07 µM
same,CC50,HOP-62; [7],22.4 µM
same,TGI,HOP-62; read-out: pTGI (converted),4.79 µM
same,GI50,COLO 205,1.02 µM
same,CC50,COLO 205; [7],6.03 µM
same,TGI,COLO 205; read-out: pTGI (converted),2.45 µM
same,GI50,HCC 2998,11.5 µM
same,CC50,HCC 2998; [7],57.5 µM
same,TGI,HCC 2998; read-out: pTGI (converted),25.7 µM
same,GI50,HCT-116,0.933 µM
same,CC50,HCT-116; [7],43.7 µM
same,TGI,HCT-116; read-out: pTGI (converted),12.9 µM
same,GI50,[1]; HCT-15,1.82 µM
same,CC50,"[1]; HCT-15, read-out: pLC50 (the source's name) (converted)",66.1 µM
same,TGI,"[1]; HCT-15, read-out: pTGI (converted)",11.5 µM
same,GI50,HT-29,0.447 µM
same,CC50,HT-29; [7],> 100 µM
same,TGI,HT-29; read-out: pTGI (converted),2.75 µM
same,GI50,KM12,0.562 µM
same,CC50,KM12; [7],5.13 µM
same,TGI,KM12; read-out: pTGI (converted),1.95 µM
same,GI50,SF-268,1.41 µM
same,CC50,SF-268; [7],52.5 µM
same,TGI,SF-268; read-out: pTGI (converted),15.8 µM
same,GI50,SF-295; read-out: GI50,0.2 µM
same,GI50,SF-295; read-out: pGI50 (converted),0.204 µM
same,TGI,SF-295; read-out: pTGI (converted),0.575 µM
same,GI50,SF-539,0.148 µM
same,CC50,SF-539; [7],5.37 µM
same,TGI,SF-539; read-out: pTGI (converted),0.871 µM
same,GI50,SNB-19,1.7 µM
same,CC50,SNB-19; [7],58.9 µM
same,TGI,SNB-19; read-out: pTGI (converted),13.5 µM
same,GI50,SNB-75,0.145 µM
same,CC50,SNB-75; [7],40.7 µM
same,TGI,SNB-75; read-out: pTGI (converted),0.692 µM
same,GI50,U-251,0.759 µM
same,CC50,U-251; [7],39.8 µM
same,TGI,U-251; read-out: pTGI (converted),12.9 µM
same,GI50,LOX IMVI,1 µM
same,CC50,LOX IMVI; [7],7.59 µM
same,TGI,LOX IMVI; read-out: pTGI (converted),2.75 µM
same,GI50,MDA-MB-435,1.62 µM
same,CC50,MDA-MB-435; [7],> 100 µM
same,TGI,MDA-MB-435; read-out: pTGI (converted),17.4 µM
same,GI50,NCI-H322M,19.1 µM
same,CC50,NCI-H322M; [7],> 100 µM
same,TGI,NCI-H322M; read-out: pTGI (converted),> 100 µM
same,GI50,NCI-H460,1.17 µM
same,CC50,NCI-H460; [7],43.7 µM
same,TGI,NCI-H460; read-out: pTGI (converted),9.12 µM
same,GI50,SK-MEL-2,1 µM
same,CC50,SK-MEL-2; [7],63.1 µM
same,TGI,SK-MEL-2; read-out: pTGI (converted),9.77 µM
same,GI50,SK-MEL-5,0.525 µM
same,CC50,SK-MEL-5; [7],4.37 µM
same,TGI,SK-MEL-5; read-out: pTGI (converted),1.86 µM
same,GI50,[2]; UACC-257,5.75 µM
same,CC50,"[2]; UACC-257, read-out: pLC50 (the source's name) (converted)",81.3 µM
same,TGI,"[2]; UACC-257, read-out: pTGI (converted)",25.7 µM
same,GI50,[3]; UACC-62,0.309 µM
same,CC50,"[3]; UACC-62, read-out: pLC50 (the source's name) (converted)",7.76 µM
same,TGI,"[3]; UACC-62, read-out: pTGI (converted)",1.48 µM
same,GI50,IGROV-1,3.8 µM
same,CC50,IGROV-1; [7],91.2 µM
same,TGI,IGROV-1; read-out: pTGI (converted),24 µM
same,GI50,[4]; OVCAR-4,2.57 µM
same,CC50,"[4]; OVCAR-4, read-out: pLC50 (the source's name) (converted)",> 100 µM
same,TGI,"[4]; OVCAR-4, read-out: pTGI (converted)",70.8 µM
same,GI50,[5]; OVCAR-5,1.02 µM
same,CC50,"[5]; OVCAR-5, read-out: pLC50 (the source's name) (converted)",49 µM
same,TGI,"[5]; OVCAR-5, read-out: pTGI (converted)",14.5 µM
same,GI50,[6],14.8 µM
same,CC50,[6]; [7],> 100 µM
same,TGI,[6]; read-out: pTGI (converted),> 100 µM
same,GI50,SK-OV-3,1.23 µM
same,LC50,SK-OV-3,> 100 µM
same,TGI,SK-OV-3; read-out: pTGI (converted),13.8 µM
same,GI50,786-0,0.195 µM
same,LC50 (concentration killing 50% of cells),786-0,56.2 µM
same,TGI,786-0; read-out: pTGI (converted),1.86 µM
same,GI50,A498,1.02 µM
same,CC50,A498; [7],16.6 µM
same,TGI,A498; read-out: pTGI (converted),3.72 µM
same,GI50,ACHN,0.661 µM
same,LC50 (concentration killing 50% of cells),ACHN,85.1 µM
same,TGI,ACHN; read-out: pTGI (converted),16.2 µM
same,GI50,CAKI-1,0.603 µM
same,LC50,CAKI-1,> 100 µM
same,TGI,CAKI-1; read-out: pTGI (converted),3.89 µM
same,GI50,SN12C,6.76 µM
same,LC50,SN12C,63.1 µM
same,TGI,SN12C; read-out: pTGI (converted),23.4 µM
same,GI50,TK-10,4.27 µM
same,LC50,TK-10,> 100 µM
same,TGI,TK-10; read-out: pTGI (converted),46.8 µM
same,GI50,PC-3,0.447 µM
same,LC50,PC-3,> 100 µM
same,TGI,PC-3; read-out: pTGI (converted),17.8 µM
same,GI50,DU-145,3.8 µM
same,LC50 (50% lethal concentration),DU-145,45.7 µM
same,TGI,DU-145; read-out: pTGI (converted),19.1 µM
same,GI50,MCF7,1.02 µM
same,LC50,MCF7,12.6 µM
same,TGI,MCF7; read-out: pTGI (converted),3.39 µM
same,GI50,MDA-MB-231,1.41 µM
same,LC50,MDA-MB-231,66.1 µM
same,TGI,MDA-MB-231; read-out: pTGI (converted),12.9 µM
same,GI50,BT-549,0.589 µM
same,CC50,BT-549; [7],64.6 µM
same,TGI,BT-549; read-out: pTGI (converted),17.8 µM
same,GI50,T47D,7.24 µM
same,CC50,T47D; [7],> 100 µM
same,TGI,T47D; read-out: pTGI (converted),34.7 µM
